{
  "source": "ChEMBL document CHEMBL5584279",
  "about": "“New Lipophilic Hydroxamates as Promising Trypanocidal Agents: Design, Synthesis, SAR, and Conformational Behavior Studies” (ACS Med Chem Lett, 2024)",
  "data": [
    {"test_system": "Trypanosoma brucei", "experiment": "Trypanocidal activity against bloodstream form of Trypanosoma brucei 221 assessed as inhibition of parasite growth incubated for 48 hrs followed by resazurin addition and measured after 16 hrs by resazurin assay", "format": "functional, organism-based", "summary_of_the_method": "(§1)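 Bloodstream-form T. brucei were cultured in vitro at pH 7.4. Growth inhibition was expressed as IC50 and IC90, the concentrations that inhibit parasite growth by 50% and 90%. Values are the mean of triplicate experiments ± SEM.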", "units": {"IC50": "nM"}, "values": [
      {"smiles": "CC(C)C[C@@H]1NC2(CCCCCC2)C(=O)N(CC(=O)NO)C1=O", "IC50": 99}
    ]},
    {"test_system": "Trypanosoma brucei", "experiment": "Trypanocidal activity against bloodstream form of Trypanosoma brucei assessed as inhibition of parasite growth", "format": "functional, organism-based", "summary_of_the_method": "as §1", "units": {"IC50": "nM"}, "values": [
      {"smiles": "CC1(c2ccc([N+](=O)[O-])cc2)NCC(=O)N(CC(=O)NO)C1=O", "note": "(stereo not drawn)", "IC50": 11700},
      {"smiles": "CCCCC1(c2ccccc2)NCC(=O)N(CC(=O)NO)C1=O", "note": "(stereo not drawn)", "IC50": 1720},
      {"smiles": "CC1(c2ccccc2)NCC(=O)N(CC(=O)NO)C1=O", "note": "(stereo not drawn)", "IC50": 6970},
      {"smiles": "CCCCC1(c2ccccc2)C(=O)N(CC(=O)NO)C(=O)CN1C", "note": "(stereo not drawn)", "IC50": 2650},
      {"smiles": "CN1CC(=O)N(CC(=O)NO)C(=O)C1(C)c1ccccc1", "note": "(stereo not drawn)", "IC50": 590},
      {"smiles": "CCCCN1CC(=O)N(CC(=O)NO)C(=O)C1(C)c1ccccc1", "note": "(stereo not drawn)", "IC50": 630},
      {"smiles": "CN1CC(=O)N(CC(=O)NO)C(=O)C1(C)c1ccc([N+](=O)[O-])cc1", "note": "(stereo not drawn)", "IC50": 1220},
      {"smiles": "CCCC1(c2ccccc2)NCC(=O)N(CC(=O)NO)C1=O", "note": "(stereo not drawn)", "IC50": 7250},
      {"smiles": "CC1(c2ccc(F)cc2)NCC(=O)N(CC(=O)NO)C1=O", "note": "(stereo not drawn)", "IC50": 19100},
      {"smiles": "CCCC1(c2ccccc2)C(=O)N(CC(=O)NO)C(=O)CN1C", "note": "(stereo not drawn)", "IC50": 1770},
      {"smiles": "CN1CC(=O)N(CC(=O)NO)C(=O)C1(C)c1ccc(F)cc1", "note": "(stereo not drawn)", "IC50": 8160},
      {"smiles": "CCCN1CC(=O)N(CC(=O)NO)C(=O)C1(C)c1ccccc1", "note": "(stereo not drawn)", "IC50": 470}
    ]}
  ]
}
